Laboratory results published in ChEMBL document CHEMBL1255403, “Genetic dissection of azole resistance mechanisms in Candida albicans and their validation in a mouse model of disseminated infection” (2010).
≈ marks a conversion by molar mass, not a printed value.

What was measured:
Assay type in all cases: functional
Candida albicans [1] = assay: Antibacterial activity against Fluconazole resistant Candida albicans DSY3606 containing tac1delta/delta ERG11-1/ERG11-1 (TAC1-5) genotype infected in BALB/c mouse assessed as effect on infection outcome score administered intraperitoneally 1 hr post bacterial challenge measured 3 days post infection
Method in brief: (§1)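 Intravenous infection of female BALB/c mice with a strain-specific inoculum. […] ED50 was derived from the 3-day infection outcome score at 72 h.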

Candida albicans [2] = assay: Antibacterial activity against Fluconazole resistant Candida albicans DSY3706 containing tac1delta/delta ERG11-1/ERG11-1 genotype infected in BALB/c mouse administered intraperitoneally 1 hr post bacterial challenge measured 3 days post infection
Method in brief: (§2)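 Female BALB/c mice (18–22 g) infected i.v. with a saline suspension of NGY-grown yeast. The challenge inoculum was strain-specific, set by pilot dose-finding. […] Endpoint at 72 h. Median of ED50s from kidney burden, weight change and outcome score.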

Candida albicans [3] = assay: Antibacterial activity against Fluconazole resistant Candida albicans DSY3706 containing tac1delta/delta ERG11-1/ERG11-1 genotype by EUCAST standards based broth microdilution method
Method in brief: (§3)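 Cells grew overnight in YEPD at 30°C and were diluted to 5 × 10^4 cells/ml in RPMI 1640 (MOPS 0.165 M, pH 7, 2% glucose, 1% DMSO). Drug from aqueous stock was 100-fold diluted. Plates ran 24 h at 35°C and were read at 450 nm. MIC was the concentration giving >50% OD decrease versus drug-free control.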

Candida albicans [4] = assay: Antibacterial activity against Fluconazole resistant Candida albicans DSY3604 containing tac1delta/delta ERG11-1/ERG11-5 genotype by EUCAST standards based broth microdilution method sCandida albicans DSY294
Candida albicans [5] = assay: (§4) Antibacterial activity against Fluconazole resistant Candida albicans DSY296 overexpressing multidrug transporter gene CDR1 and CDR2 and containing ERG11 G464S mutation containing CIp10 to restore URA3 function infected in BALB/c mouse assessed as weight change administered intraperitoneally 1 hr post bacterial challenge measured 3 days post infection
Candida albicans [6] = assay: […] activity against Fluconazole resistant Candida albicans DSY3752 containing (TAC1-5/TAC1-5 ERG11-1/ERG11-1) genotype by EUCAST standards based broth microdilution method sCandida albicans DSY294
Candida albicans [7] = assay: Antibacterial activity against azole-susceptible Candida albicans DSY294 by EUCAST standards based broth microdilution method; method in brief: as §3
Candida albicans [8] = assay: (§5) Antibacterial activity against Fluconazole resistant Candida albicans DSY3083 containing tac1delta/delta genotype containing CIp10 to restore URA3 function infected in BALB/c mouse assessed as weight change administered intraperitoneally 1 hr post bacterial challenge measured 3 days post infection
Candida albicans [9] = assay: […] activity against Fluconazole resistant Candida albicans DSY3608 containing tac1delta/delta ERG11-1/ERG11-1 (TAC1-1) genotype by EUCAST standards based broth microdilution method sCandida albicans DSY294
Candida albicans [10] = assay: Antibacterial activity against Fluconazole resistant Candida albicans DSY3608 containing tac1delta/delta ERG11-1/ERG11-1 (TAC1-1) genotype by EUCAST standards based broth microdilution method; method in brief: as §3
Candida albicans [11] = assay: […] activity against Fluconazole resistant Candida albicans DSY3606 containing tac1delta/delta ERG11-1/ERG11-1 (TAC1-5) genotype infected in BALB/c mouse assessed as weight change administered intraperitoneally 1 hr post […] measured 3 days post infection
Candida albicans [12] = assay: Antibacterial activity against Fluconazole resistant Candida albicans DSY3706 containing tac1delta/delta ERG11-1/ERG11-1 genotype infected in BALB/c mouse assessed as weight change administered intraperitoneally 1 hr post bacterial challenge measured 3 days post infection
Method in brief: (§6)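 Female BALB/c mice (18 to 22 g) infected i.v. with saline suspension of C. albicans grown overnight in NGY medium. […] Percentage body weight change over 3 days; ED50 = dose reducing mean weight change below 50% of controls.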

Candida albicans [13] = assay: Antibacterial activity against azole-susceptible Candida albicans DSY294 containing CIp10 to restore URA3 function infected in BALB/c mouse assessed as weight change administered intraperitoneally 1 hr post bacterial challenge measured 3 days post infection; method in brief: as §6
Candida albicans [14] = assay: Antibacterial activity against Fluconazole resistant Candida albicans DSY3606 containing tac1delta/delta ERG11-1/ERG11-1 (TAC1-5) genotype by EUCAST standards based broth microdilution method; method in brief: as §3
Candida albicans [15] = assay: as §5, with “effect on infection outcome score” for “weight change”; method in brief: as §1
Candida albicans [16] = assay: Antibacterial activity against Fluconazole resistant Candida albicans DSY3083 containing tac1delta/delta genotype by EUCAST standards based broth microdilution method; method in brief: as §3
Candida albicans [17] = assay: Antibacterial activity against Fluconazole resistant Candida albicans DSY3752 containing (TAC1-5/TAC1-5 ERG11-1/ERG11-1) genotype by EUCAST standards based broth microdilution method; method in brief: as §3
Candida albicans [18] = assay: Antibacterial activity against azole-susceptible Candida albicans DSY294 containing CIp10 to restore URA3 function infected in BALB/c mouse administered intraperitoneally 1 hr post bacterial challenge measured 3 days post infection; method in brief: as §2
Candida albicans [19] = assay: (§7) Antibacterial activity against Fluconazole resistant Candida albicans DSY3706 containing tac1delta/delta ERG11-1/ERG11-1 genotype infected in BALB/c mouse assessed as reduction in kidney microbial burden administered intraperitoneally 1 hr post bacterial challenge measured 3 days post infection
Method in brief: (§8)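 At 72 h the left kidney was homogenised in saline and viable counts taken as log10 CFU/g. ED50 was the dose lowering the mean burden >1.5 log below controls.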

Candida albicans [20] = assay: as §4, with “mouse” for “mouse assessed as weight change”; method in brief: as §2
Candida albicans [21] = assay: as §7, with “DSY3606” for “DSY3706”, “ERG11-1/ERG11-1 (TAC1-5)” for “ERG11-1/ERG11-1”; method in brief: as §8
Candida albicans [22] = assay: as §5, with “reduction in kidney microbial burden” for “weight change”; method in brief: as §8
Candida albicans [23] = assay: Antibacterial activity against Fluconazole resistant Candida albicans DSY3706 containing tac1delta/delta ERG11-1/ERG11-1 genotype infected in BALB/c mouse assessed as effect on infection outcome score administered intraperitoneally 1 hr post bacterial challenge measured 3 days post infection; method in brief: as §1
Candida albicans [24] = assay: Antibacterial activity against Fluconazole resistant Candida albicans DSY296 overexpressing multidrug transporter gene CDR1 and CDR2 and containing ERG11 G464S mutation by EUCAST standards based broth microdilution method; method in brief: as §3
Candida albicans [25] = assay: […] activity against Fluconazole resistant Candida albicans DSY3706 containing tac1delta/delta ERG11-1/ERG11-1 genotype by EUCAST standards based broth microdilution method sCandida albicans DSY294
Candida albicans [26] = assay: Antibacterial activity against Fluconazole resistant Candida albicans DSY3083 containing tac1delta/delta genotype by EUCAST standards based broth microdilution method sCandida albicans DSY294
Candida albicans [27] = assay: Antibacterial activity against Fluconazole resistant Candida albicans DSY3606 containing tac1delta/delta ERG11-1/ERG11-1 (TAC1-5) genotype infected in BALB/c mouse administered intraperitoneally 1 hr post bacterial challenge measured 3 days post infection; method in brief: as §2
Candida albicans [28] = assay: Antibacterial activity against Fluconazole resistant Candida albicans DSY3604 containing tac1delta/delta ERG11-1/ERG11-5 genotype by EUCAST standards based broth microdilution method; method in brief: as §3
Candida albicans [29] = assay: as §4, with “effect on infection outcome score” for “weight change”; method in brief: as §1
Candida albicans [30] = assay: Antibacterial activity against Fluconazole resistant Candida albicans DSY3606 containing tac1delta/delta ERG11-1/ERG11-1 (TAC1-5) genotype by EUCAST standards based broth microdilution method sCandida albicans DSY294
Candida albicans [31] = assay: Antibacterial activity against Fluconazole resistant Candida albicans DSY3083 containing tac1delta/delta genotype containing CIp10 to restore URA3 function infected in BALB/c mouse administered intraperitoneally 1 hr post bacterial challenge measured 3 days post infection; method in brief: as §2
Candida albicans [32] = assay: as §4, with “reduction in kidney microbial burden” for “weight change”; method in brief: as §8
Candida albicans [33] = assay: Antibacterial activity against azole-susceptible Candida albicans DSY294 containing CIp10 to restore URA3 function infected in BALB/c mouse assessed as reduction in kidney microbial burden administered intraperitoneally 1 hr post bacterial challenge measured 3 days post infection; method in brief: as §8
Candida albicans [34] = assay: Antibacterial activity against azole-susceptible Candida albicans DSY294 containing CIp10 to restore URA3 function infected in BALB/c mouse assessed as effect on infection outcome score administered intraperitoneally 1 hr post bacterial challenge measured 3 days post infection; method in brief: as §1
Candida albicans [35] = assay: […] activity against Fluconazole resistant Candida albicans DSY296 overexpressing multidrug transporter gene CDR1 and CDR2 and containing ERG11 G464S mutation by EUCAST standards based broth microdilution method relative to wildtype sCandida albicans DSY294

| SMILES | MIC (Candida albicans [3]) | fold change (FC) (Candida albicans [4]) | fold change (FC) (Candida albicans [6]) | MIC (Candida albicans [7]) | fold change (FC) (Candida albicans [9]) | MIC (Candida albicans [10]) | MIC (Candida albicans [14]) | MIC (Candida albicans [16]) | MIC (Candida albicans [17]) | MIC (Candida albicans [24]) | fold change (FC) (Candida albicans [25]) | fold change (FC) (Candida albicans [26]) | MIC (Candida albicans [28]) | fold change (FC) (Candida albicans [30]) | fold change (FC) (Candida albicans [35]) | further results |
| --- | --- | --- | --- | --- | --- | --- | --- | --- | --- | --- | --- | --- | --- | --- | --- | --- |
| OC(Cn1cncn1)(Cn1cncn1)c1ccc(F)cc1F [FLUCONAZOLE] | 0.25 µg/mL (≈ 0.816 µM) | 8 | 16 | 0.25 µg/mL (≈ 0.816 µM) | 1 | 0.25 µg/mL (≈ 0.816 µM) | 4 µg/mL (≈ 13.1 µM) | 4 µg/mL (≈ 13.1 µM) | 4 µg/mL (≈ 13.1 µM) | 64 µg/mL (≈ 209 µM) | 1 | 16 | 2 µg/mL (≈ 6.53 µM) | 16 | – | MIC (Candida albicans [1]): 120 µg/mL (≈ 392 µM); MIC (Candida albicans [2]): 3.5 µg/mL (≈ 11.4 µM); MIC (Candida albicans [5]): 120 µg/mL (≈ 392 µM); MIC (Candida albicans [8]): 10 µg/mL (≈ 32.7 µM); MIC (Candida albicans [11]): 120 µg/mL (≈ 392 µM); MIC (Candida albicans [12]): 1 µg/mL (≈ 3.27 µM); MIC (Candida albicans [13]): 1 µg/mL (≈ 3.27 µM); MIC (Candida albicans [15]): 10 µg/mL (≈ 32.7 µM); MIC (Candida albicans [18]): 3.5 µg/mL (≈ 11.4 µM); MIC (Candida albicans [19]): 3.5 µg/mL; MIC (Candida albicans [20]): 200 µg/mL (≈ 653 µM); MIC (Candida albicans [21]): 120 µg/mL; MIC (Candida albicans [22]): 10 µg/mL; MIC (Candida albicans [23]): 3.5 µg/mL (≈ 11.4 µM); MIC (Candida albicans [27]): 120 µg/mL (≈ 392 µM); MIC (Candida albicans [29]): 200 µg/mL (≈ 653 µM); MIC (Candida albicans [31]): 10 µg/mL (≈ 32.7 µM); MIC (Candida albicans [32]): > 200 µg/mL; MIC (Candida albicans [33]): 10 µg/mL; MIC (Candida albicans [34]): 3.5 µg/mL (≈ 11.4 µM) |
| C[C@@H](c1ncncc1F)[C@](O)(Cn1cncn1)c1ccc(F)cc1F [VORICONAZOLE] | 0.0078 µg/mL (≈ 0.0223 µM) | 8 | 16 | 0.0078 µg/mL (≈ 0.0223 µM) | 1 | 0.0078 µg/mL (≈ 0.0223 µM) | 0.125 µg/mL (≈ 0.358 µM) | 0.125 µg/mL (≈ 0.358 µM) | 0.125 µg/mL (≈ 0.358 µM) | 2 µg/mL (≈ 5.73 µM) | 1 | 16 | 0.0625 µg/mL (≈ 0.179 µM) | 16 | 256 | – |
| CCC(C)n1ncn(-c2ccc(N3CCN(c4ccc(OCC5COC(Cn6cncn6)(c6ccc(Cl)cc6Cl)O5)cc4)CC3)cc2)c1=O (centres undefined) [ITRACONAZOLE] | 0.0156 µg/mL (≈ 0.0221 µM) | 2 | 16 | 0.0156 µg/mL (≈ 0.0221 µM) | 2 | 0.031 µg/mL (≈ 0.0439 µM) | 0.125 µg/mL (≈ 0.177 µM) | 0.031 µg/mL (≈ 0.0439 µM) | 0.25 µg/mL (≈ 0.354 µM) | 0.25 µg/mL (≈ 0.354 µM) | 1 | 2 | 0.031 µg/mL (≈ 0.0439 µM) | 8 | 16 | – |
| CC[C@@H]([C@H](C)O)n1ncn(-c2ccc(N3CCN(c4ccc(OC[C@@H]5CO[C@@](Cn6cncn6)(c6ccc(F)cc6F)C5)cc4)CC3)cc2)c1=O [POSACONAZOLE] | 0.031 µg/mL (≈ 0.0442 µM) | 1 | 8 | 0.0312 µg/mL (≈ 0.0445 µM) | 1 | 0.031 µg/mL (≈ 0.0442 µM) | 0.25 µg/mL (≈ 0.357 µM) | 0.031 µg/mL (≈ 0.0442 µM) | 0.25 µg/mL (≈ 0.357 µM) | 0.25 µg/mL (≈ 0.357 µM) | 1 | 1 | 0.031 µg/mL (≈ 0.0442 µM) | 8 | 8 | – |
